According to ChEMBL document CHEMBL1136924 (J Med Chem, 2009):

Assays:
[1] = target: T1, 5-hydroxytryptamine receptor 3A (Rattus norvegicus, UniProt P35563); test: Displacement of [3H]zacopride from 5HT3 receptor in rat cortex
T1 sequence (P35563 whole entry): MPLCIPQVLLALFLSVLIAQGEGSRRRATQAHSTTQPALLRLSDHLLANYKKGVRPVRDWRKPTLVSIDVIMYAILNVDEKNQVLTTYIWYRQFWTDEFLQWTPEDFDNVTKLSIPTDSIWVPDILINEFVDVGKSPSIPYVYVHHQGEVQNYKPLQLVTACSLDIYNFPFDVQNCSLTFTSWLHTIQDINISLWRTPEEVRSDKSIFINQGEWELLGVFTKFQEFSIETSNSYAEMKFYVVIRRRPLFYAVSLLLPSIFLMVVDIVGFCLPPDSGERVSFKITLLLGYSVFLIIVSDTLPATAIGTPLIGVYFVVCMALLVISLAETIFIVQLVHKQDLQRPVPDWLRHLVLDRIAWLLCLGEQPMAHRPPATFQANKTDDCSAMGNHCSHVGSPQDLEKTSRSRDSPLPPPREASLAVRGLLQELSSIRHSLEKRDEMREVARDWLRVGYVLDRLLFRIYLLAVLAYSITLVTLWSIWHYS

[2] = target: T1, 5-hydroxytryptamine receptor 3A; test: Displacement of [3H]LY278584 from 5HT3 receptor in rat cortical homogenate
[3] = target: T2, 5-hydroxytryptamine receptor 1A (Rattus norvegicus, UniProt P19327); test: Displacement of [3H]8-OHDPAT from 5HT1A receptor in rat hippocampus; assay type: tissue-based
T2 sequence (P19327 whole entry): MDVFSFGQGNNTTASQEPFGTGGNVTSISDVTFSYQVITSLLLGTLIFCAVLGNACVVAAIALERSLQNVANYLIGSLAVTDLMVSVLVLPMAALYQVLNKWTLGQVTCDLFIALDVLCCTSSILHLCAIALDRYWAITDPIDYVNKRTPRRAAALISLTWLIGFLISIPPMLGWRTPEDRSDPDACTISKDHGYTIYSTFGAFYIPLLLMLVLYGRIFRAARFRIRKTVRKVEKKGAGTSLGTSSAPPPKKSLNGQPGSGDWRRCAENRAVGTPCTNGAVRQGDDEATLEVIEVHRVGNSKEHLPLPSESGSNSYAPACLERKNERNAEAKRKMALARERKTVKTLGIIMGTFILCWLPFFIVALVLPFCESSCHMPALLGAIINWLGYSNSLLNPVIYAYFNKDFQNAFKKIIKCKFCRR

[4] = target: 5-hydroxytryptamine receptor 2A (Rattus norvegicus, UniProt P14842); test: Displacement of [3H]ketanserin from 5HT2A receptor in rat cortex
[5] = target: 5-hydroxytryptamine receptor 4 (Cavia porcellus, UniProt O70528); test: Displacement of [3H]GR-113808 from 5HT4 receptor in guinea pig striatum
D(1A) dopamine receptor = D(1A) dopamine receptor (Rattus norvegicus, UniProt P18901); test: Displacement of [3H]SCH-23390 from dopamine D1 receptor in rat striatum
D(2) dopamine receptor = D(2) dopamine receptor (Rattus norvegicus, UniProt P61169); test: Displacement of [3H]spiperone from dopamine D2 receptor in rat striatum
[6] = target: Muscarinic acetylcholine receptor; test: Displacement of [3H]QNB from muscarinic receptor in rat cortex
Rattus norvegicus = test: Antagonist activity at 5HT3 receptor in iv dosed urethane-anesthetized Sprague-Dawley rat assessed as inhibition of 1-phenylbiguanide-induced bradycardia administered 5 mins before 1-phenylbiguanide challenge measured after 5 to 30 mins post-treatment by von Bezold-Jarisch reflex test; assay type: functional; details: read-out: ID50 (the source's name)
[7] = target: T3, 5-hydroxytryptamine receptor 3A (Cavia porcellus) (UniProt O70212); test: Agonist activity at 5HT3 receptor in voltage-stimulated guinea pig left atrium assessed as positive inotropic potency; assay type: functional, tissue-based; details: Cardiac atrium
T3 sequence (whole entry): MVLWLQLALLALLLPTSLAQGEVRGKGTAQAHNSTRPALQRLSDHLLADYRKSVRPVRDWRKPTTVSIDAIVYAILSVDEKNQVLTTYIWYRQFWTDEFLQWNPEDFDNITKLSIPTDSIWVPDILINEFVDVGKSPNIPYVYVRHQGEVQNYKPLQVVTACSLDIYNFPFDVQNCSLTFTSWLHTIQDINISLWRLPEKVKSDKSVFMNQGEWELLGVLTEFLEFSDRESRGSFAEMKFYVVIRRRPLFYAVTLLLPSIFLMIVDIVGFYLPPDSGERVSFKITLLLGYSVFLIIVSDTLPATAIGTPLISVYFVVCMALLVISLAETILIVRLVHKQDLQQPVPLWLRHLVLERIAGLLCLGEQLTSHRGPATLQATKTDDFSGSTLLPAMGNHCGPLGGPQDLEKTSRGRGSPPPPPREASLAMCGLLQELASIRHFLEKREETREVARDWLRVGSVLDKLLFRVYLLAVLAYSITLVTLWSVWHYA
Procedure, shortened: (§1)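 Isolated guinea pig atria in PSS (Tyrode) with ketanserin 1 µM, 95% O2-5% CO2, pH 7.4, 35 °C. Right atrium beating spontaneously (rate); left atrium paced 1 Hz, 0.6-0.8 ms pulses near 50% threshold (force). Isometric recording after 45-60 min stabilization.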

[8] = target: T3, 5-hydroxytryptamine receptor 3A (Cavia porcellus); test: Intrinsic activity at 5HT3 receptor in voltage-stimulated guinea pig left atrium assessed as positive inotropic potency relative to serotonin; assay type: tissue-based; details: Cardiac atrium
Procedure, shortened: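 Electrically paced guinea pig left atrium (1 Hz) in PSS containing ketanserin 1 µM, pH 7.4, 35 °C. Contractile force recorded isometrically while cumulative concentrations of 0.1-100 µM were added (DMSO ≤0.3%). Intrinsic activity is expressed as the maximal response relative to that of 5-HT.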

[9] = target: T3, 5-hydroxytryptamine receptor 3A (Cavia porcellus); test: Agonist activity at 5HT3 receptor in spontaneously beating guinea pig right atrium assessed as positive chronotropic potency; assay type: functional, tissue-based; details: Cardiac atrium; procedure, shortened: as §1
[10] = target: T3, 5-hydroxytryptamine receptor 3A (Cavia porcellus); test: Intrinsic activity at 5HT3 receptor in spontaneously beating guinea pig right atrium assessed as positive chronotropic potency relative to serotonin; details: Cardiac atrium
Procedure, shortened: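 Guinea pig left and right atria were hung in a 15 mL bath of PSS (pH 7.4, 95% O2-5% CO2, 35 °C) with ketanserin 1 µM. The right atrium beat spontaneously; the left was paced at 1 Hz. Cumulative doses (0.1-100 µM; DMSO ≤0.3%) were added after 45-60 min stabilization. Rate or isometric force was recorded. EC50 came from Probit analysis, n≥4. Intrinsic activity was taken relative to 5-HT.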

Chain of 5-hydroxytryptamine receptor 4 (O70528 whole entry): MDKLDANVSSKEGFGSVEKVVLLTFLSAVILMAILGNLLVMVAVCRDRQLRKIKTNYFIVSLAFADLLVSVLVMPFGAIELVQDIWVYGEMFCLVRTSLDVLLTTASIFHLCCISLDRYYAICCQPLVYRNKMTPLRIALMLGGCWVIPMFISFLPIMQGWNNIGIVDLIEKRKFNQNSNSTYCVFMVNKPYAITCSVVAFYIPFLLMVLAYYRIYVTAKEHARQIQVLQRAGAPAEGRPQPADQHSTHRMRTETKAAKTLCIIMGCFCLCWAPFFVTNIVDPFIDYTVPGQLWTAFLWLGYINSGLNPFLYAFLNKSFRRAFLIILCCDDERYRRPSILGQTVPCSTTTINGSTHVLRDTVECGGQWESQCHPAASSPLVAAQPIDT
Chain of D(1A) dopamine receptor (P18901 whole entry): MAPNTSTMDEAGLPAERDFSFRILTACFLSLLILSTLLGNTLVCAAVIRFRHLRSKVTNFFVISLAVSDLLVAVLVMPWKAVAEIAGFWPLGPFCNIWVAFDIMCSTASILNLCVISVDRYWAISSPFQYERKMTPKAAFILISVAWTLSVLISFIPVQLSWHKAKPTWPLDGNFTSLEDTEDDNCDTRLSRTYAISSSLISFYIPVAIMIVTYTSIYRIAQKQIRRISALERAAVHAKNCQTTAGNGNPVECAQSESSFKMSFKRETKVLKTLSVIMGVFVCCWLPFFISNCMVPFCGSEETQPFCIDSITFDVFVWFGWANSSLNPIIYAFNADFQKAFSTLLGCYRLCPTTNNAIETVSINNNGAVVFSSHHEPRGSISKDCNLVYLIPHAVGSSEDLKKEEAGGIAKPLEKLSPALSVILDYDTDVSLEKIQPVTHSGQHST
Chain of D(2) dopamine receptor (P61169 whole entry): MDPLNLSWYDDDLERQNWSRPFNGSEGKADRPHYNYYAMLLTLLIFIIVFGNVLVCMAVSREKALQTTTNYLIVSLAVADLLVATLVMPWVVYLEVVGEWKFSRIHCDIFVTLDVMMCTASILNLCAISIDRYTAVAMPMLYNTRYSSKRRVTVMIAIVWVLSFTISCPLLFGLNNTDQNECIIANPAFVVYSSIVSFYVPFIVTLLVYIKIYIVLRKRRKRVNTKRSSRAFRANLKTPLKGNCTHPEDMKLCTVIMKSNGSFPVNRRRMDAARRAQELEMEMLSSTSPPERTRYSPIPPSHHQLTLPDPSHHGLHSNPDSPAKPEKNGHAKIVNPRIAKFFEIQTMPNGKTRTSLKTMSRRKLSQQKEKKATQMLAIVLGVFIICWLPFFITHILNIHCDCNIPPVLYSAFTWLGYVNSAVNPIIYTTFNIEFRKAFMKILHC
Chain of 5-hydroxytryptamine receptor 2A (P14842 whole entry): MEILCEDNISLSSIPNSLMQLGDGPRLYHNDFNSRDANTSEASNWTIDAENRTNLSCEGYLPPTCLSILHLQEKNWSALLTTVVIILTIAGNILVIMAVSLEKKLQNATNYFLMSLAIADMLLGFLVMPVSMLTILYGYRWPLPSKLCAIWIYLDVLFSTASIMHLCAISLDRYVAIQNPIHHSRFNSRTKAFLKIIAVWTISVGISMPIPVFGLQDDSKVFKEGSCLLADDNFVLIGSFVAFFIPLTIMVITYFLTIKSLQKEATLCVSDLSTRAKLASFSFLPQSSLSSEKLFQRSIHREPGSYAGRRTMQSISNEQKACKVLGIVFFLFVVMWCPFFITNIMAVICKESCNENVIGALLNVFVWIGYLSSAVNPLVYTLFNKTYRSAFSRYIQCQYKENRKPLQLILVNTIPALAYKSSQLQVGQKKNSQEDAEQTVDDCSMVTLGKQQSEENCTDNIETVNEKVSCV

`CN1CCN(c2nc3cc(O)ccc3n3cccc23)CC1` showed a Ki [1] of 0.7 nM.
With `NC(CO)C(=O)N1CCN(c2nc3cc(F)ccc3n3cccc23)CC1` (single isomer, unassigned) the Ki [2] was 237 nM.
`O=c1[nH]nc(CN2CCN(c3nc4cc(F)ccc4n4cccc34)CC2)[nH]1` was tested, and the Ki [2] was 17 nM.
`Cc1cccc2nc(N3CCN(C(C(=O)O)c4ccccc4)CC3)c3cccn3c12` (configuration not stated) showed a Ki [2] of 44 nM.
With `O=C(O)CN1CCN(c2ccc3ccccc3n2)CC1` the Ki [2] was 11.2 nM, the Ki [3] was > 10 µM and the Ki [4] was > 10 µM. The Ki [5] was 5.75 µM, the Ki (D(1A) dopamine receptor) was > 10 µM and the Ki (D(2) dopamine receptor) was 919 nM. For the same molecule, the Ki [6] was > 10 µM.
`Cc1cccc2nc(N3CCN(C)CC3)c3cccn3c12` was tested, and the Ki [1] was 0.8 nM and the Ki [3] was > 10 µM.
Molecule `O=C(CN1CCN(c2nc3cc(F)ccc3n3cccc23)CC1)NO` has a Ki [2] of 2.2 nM and an ED50 (Rattus norvegicus) of 0.05 mg/kg.
For `Cc1[nH]c2ccc(O)cc2c1CCN`, the pD2 [7] was 5.51, the Intrinsic activity [8] was 1 and the pD2 [9] was 5.06. The Intrinsic activity [10] was 1.
With `Fc1ccc2c(c1)nc(N1CCN(Cc3nnn[nH]3)CC1)c1cccn12` the Ki [2] was 65 nM.
`c1ccc2nc(N3CCNCC3)ccc2c1` [QUIPAZINE] was tested, and the Ki [2] was 0.96 nM and the Ki [5] was > 10 µM.
